Results taken from article PMC2995081 (Nucleic Acids Research, 2010).

Assays:
GST-Mdm2 RING domain [1] = biological target: GST-Mdm2 RING domain (Homo sapiens, UniProt Q00987); test: ATP binding competition assay; conditions: for binding to Mdm2 (displacement of bound γ-32P ATP): Mdm2(400–484), Nebularine: concentration range up to 1 mM
GST-Mdm2 RING domain [2] = test: ATP binding competition assay; set-up: species or system human; conditions: Mdm2(410–491) with eight lysines mutated to alanine (8 KA, Mdm2-NoLS)
GST-Mdm2(400–491) = GST-Mdm2(400–491) (Homo sapiens, UniProt Q00987); test: Isothermal titration calorimetry; type: binding; conditions: 2 mM ATP titrated into 100 nM GST-Mdm2(400–491), single-site isotherm
Chain of GST-Mdm2(400–491) (Q00987 400-491): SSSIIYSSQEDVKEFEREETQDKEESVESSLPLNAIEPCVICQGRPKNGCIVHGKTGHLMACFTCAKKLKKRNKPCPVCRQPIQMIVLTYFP
Procedure, shortened: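 GST-Mdm2(400–491) was expressed in E. coli BL21 (16 h induction at 25°C) and purified on glutathione-Sepharose. In assay buffer (100 mM Tris-HCl pH 7.0, 100 mM NaCl, 10 mM MgCl2, 2 mM DTT), 2 mM ATP or GTP was injected into 100 nM protein over twenty injections. Buffer-alone heat of dilution was subtracted, and data were fitted to a single-site isotherm. Four independent measurements were made.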

Compound | binding to Mdm2 (displacement of bound γ-32P ATP) (GST-Mdm2 RING domain [1]) | Kd (GST-Mdm2 RING domain [2]) | dissociation constant (Kd) (GST-Mdm2 RING domain [1]; GST-Mdm2(400–491), competition of γ-32P ATP) | Kd (GST-Mdm2(400–491))
Nc1ncnc2c1ncn2[C@H]1C[C@H](O)[C@@H](CO)O1 [2′ deooxyadenosine, 2′deoxyadenosine] | completely abrogated the binding | – | – | –
Nc1ncnc2c1ncn2[C@@H]1O[C@H](COP(=O)(O)OP(=O)(O)OP(=O)(O)O)[C@@H](O)[C@H]1O [ATP, adenosine triphosphate] | – | low micromolar range | low micromolar range | 4 µM
Nc1nc(F)nc2c1ncn2[C@@H]1O[C@H](CO)[C@@H](O)[C@@H]1O [F-Ara-A, Fludarabine] | did not bind | – | – | –
OC[C@H]1O[C@@H](n2cnc3cncnc32)[C@H](O)[C@@H]1O [Nebularine] | no binding | – | – | –
